Bioassay records (PubChem)
Compounds with a hit are over-represented: about 1.7% of the library has one in this group of screens.
EBNA-1 inhibitor: blocks EBNA-1 binding to DNA. EBNA-1 DNA binding, fluorescence polarization. inhibition, % at 14.8 µM. 300,000 tested, 0.34% active; in the data active = inhibition above about 28%
PREPL inh: human PREPL enzyme inhibition. 320,000 tested, 0.68% active. recombinant PREPL, fluorescence polarization activity-based probe. Q4J6C6. inhibition, % at 5.96 µM; in the data active = inhibition above about 43%;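 note: 0% = enzyme with DMSO and 100% = wells lacking enzyme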
ZTA counter: blocks Epstein-Barr virus ZTA, an EBNA-1 counter-screen | inhibition, % at 11 µM | P03206 | ZTA-DNA binding, fluorescence polarization | AID 2234 | 320,000 tested, 0.15% active; in the data active = inhibition above about 33%
Apaf-1 inh: human Apaf-1 inhibition; O14727; reconstituted apoptosome caspase-3 activity, DEVD-Rh110 fluorescence; inhibition, % at 20 µM; 330,000 tested, 0.71% active; AID 489030; active = inhibition of at least 40% at 20 µM;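 note: plate controls were DMSO wells for no effect and DEVD-CHO caspase inhibitor wells for full effect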
Target sequence (O14727 whole entry, looked up): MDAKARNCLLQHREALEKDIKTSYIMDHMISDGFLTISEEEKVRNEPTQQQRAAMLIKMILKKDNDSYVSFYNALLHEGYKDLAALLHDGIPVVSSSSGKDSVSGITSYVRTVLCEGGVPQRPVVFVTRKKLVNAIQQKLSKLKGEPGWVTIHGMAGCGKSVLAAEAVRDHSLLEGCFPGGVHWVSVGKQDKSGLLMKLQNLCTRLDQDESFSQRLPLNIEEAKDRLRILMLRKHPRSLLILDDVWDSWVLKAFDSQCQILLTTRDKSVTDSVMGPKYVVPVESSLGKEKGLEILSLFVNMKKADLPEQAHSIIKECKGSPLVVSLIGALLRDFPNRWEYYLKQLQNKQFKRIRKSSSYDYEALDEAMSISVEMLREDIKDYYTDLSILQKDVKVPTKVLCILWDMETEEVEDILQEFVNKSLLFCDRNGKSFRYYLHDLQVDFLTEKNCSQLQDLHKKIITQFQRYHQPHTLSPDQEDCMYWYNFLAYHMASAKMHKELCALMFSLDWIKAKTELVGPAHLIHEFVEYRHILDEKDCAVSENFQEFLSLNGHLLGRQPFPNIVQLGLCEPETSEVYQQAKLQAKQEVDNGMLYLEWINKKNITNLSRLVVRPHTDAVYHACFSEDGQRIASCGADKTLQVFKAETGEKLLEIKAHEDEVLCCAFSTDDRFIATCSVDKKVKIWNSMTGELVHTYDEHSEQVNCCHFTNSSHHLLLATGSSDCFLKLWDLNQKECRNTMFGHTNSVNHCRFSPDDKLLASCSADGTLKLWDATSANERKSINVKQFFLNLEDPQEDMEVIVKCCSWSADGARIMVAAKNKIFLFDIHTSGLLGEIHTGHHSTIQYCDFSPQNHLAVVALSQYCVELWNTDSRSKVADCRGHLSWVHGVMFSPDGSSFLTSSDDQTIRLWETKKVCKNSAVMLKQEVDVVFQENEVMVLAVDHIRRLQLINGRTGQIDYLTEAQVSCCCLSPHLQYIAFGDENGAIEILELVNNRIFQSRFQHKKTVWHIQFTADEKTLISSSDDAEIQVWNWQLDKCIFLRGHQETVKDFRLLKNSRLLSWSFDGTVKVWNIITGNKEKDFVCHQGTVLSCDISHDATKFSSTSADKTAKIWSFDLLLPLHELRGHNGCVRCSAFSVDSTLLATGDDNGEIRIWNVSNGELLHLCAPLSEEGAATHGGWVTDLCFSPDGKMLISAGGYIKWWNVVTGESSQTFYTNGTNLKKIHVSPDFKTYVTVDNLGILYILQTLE
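System: Apoptosome proteins | Medium: Hepes pH 7.5 with detergent and BSA | Also added: Cytochrome c trigger plus (Z-DEVD)2-Rh110 caspase-3 substrate | Incubation: 30 min compound preincubation, 50 min activation, room temperature | Detection: Rhodamine 110 fluorescence at Ex 480/Em 540 nm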
UBC13 polyUb: blocks human UBC13 polyubiquitin chain formation | P61088 | TR-FRET | inhibition, % at 20 µM | 330,000 tested, 0.47% active | AID 485273; in the data active = inhibition above about 45%, passing the limit was not always enough
Casp3 counter: counter-screen for UBC13 inhibitors: human caspase-3 inhibition; shares compounds with UBC13 polyUb; Recombinant caspase-3, Caspase-Glo 3/7 luminescence, 60 min; inhibition, % at 20 µM; 1,400 tested, 4% active;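 active = mean inhibition across replicates above about 26%, limit read from the data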;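 note: plate controls were DMSO with caspase-3 for no effect and DMSO wells lacking enzyme for full effect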
UBC13 confirm: human UBC13 polyubiquitin inhibition, confirmed; 1,400 tested, 68% active; shares compounds with UBC13 polyUb; inhibition, % at 10 µM; UBC13 polyubiquitination, TR-FRET, biochemical; in the data active = inhibition above about 45%
Apaf-1 inh conf: confirmation of Apaf-1 inhibitors | shares compounds with Apaf-1 inh | reconstituted apoptosome, caspase-3 DEVD-Rh110 fluorescence | inhibition, % at 20 µM | 1,800 tested, 25% active;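 active = mean inhibition of at least 40% at 20 µM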;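 note: plate controls were DMSO wells for no effect and DEVD-CHO caspase inhibitor control wells for full effect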
Rh110 quench: interferes with Rh110 fluorescence, flagging false Apaf-1 inhibitors; shares compounds with Apaf-1 inh; Rh110 fluorescence interference, quenched caspase reaction; activation (fluorescence interference), % at 20 µM; 1,800 tested, under 10 active;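 active = signal rise of 40% or more at 20 µM, treated as a fluorescence artifact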
Fluor interf inh: shows fluorescence interference in the Apaf-1 inhibitor assay format; shares compounds with Apaf-1 inh; fluorescence interference counterscreen, Apaf-1 assay format; IC50, µM; 460 tested, under 10 active; call rule not given here
An asterisk follows results filed as active; x = not tested or not shown.

SMILES | EBNA-1 inhibitor | PREPL inh | ZTA counter | Apaf-1 inh | UBC13 polyUb | Casp3 counter | UBC13 confirm | Apaf-1 inh conf | Rh110 quench | Fluor interf inh
Oc1c(C=NCc2ccccc2)sc2ccccc12 | -10 | 16 | -12 | 10 | -3 | x | x | x | x | x
Cc1c(CCOC(=O)c2ccc(Cl)cc2Cl)sc[n+]1CC(=O)c1ccc(Br)cc1 | x | -18 | x | 71* | 67* | 1 | 67* | 29 | 9 | x
CCOc1ccc(NC(=O)C(=O)N/N=C/c2ccccc2F)cc1 | -6 | 5 | -15 | -9 | 0 | x | x | x | x | x
NC(N)=N/N=C/c1ccc(OCc2ccccc2)c(OCc2ccccc2)c1 | -9 | 37 | -12 | 61* | 110* | -1 | 125* | 42* | 15 | >100
O=C(Cn1cnc2c(cnn2-c2ccccc2)c1=O)NCCc1ccccc1 | 6 | -3 | -10 | 10 | -5 | x | x | x | x | x
CCOC(=O)c1cccc(NC(=O)c2ccccc2C)c1 | 2 | -2 | -4 | -7 | 12 | x | x | x | x | x
CCCCCCCCCCOC(=O)Cn1c(COc2cccc(C)c2)[n+](C)c2ccccc21 | 0 | -48 | 10 | 79* | 52* | 4 | 68* | 77* | 34 | >100
CCCCCCCCCCOC(=O)Cn1c(COc2ccccc2C)[n+](C)c2ccccc21 | 13 | -118 | 8 | 81* | 45* | 1 | 44 | 83* | 25 | >100
CCCCNC(=O)CN1C(=O)NC2(CCOc3ccccc32)C1=O (stereo not given) | -10 | 7 | -11 | -1 | 3 | x | x | x | x | x
Cc1nn2cnnc2c(C)c1Cc1c(F)cccc1Cl | 0 | 1 | 5 | 1 | 2 | x | x | x | x | x
CC(C)OCC(O)CN1CCN(CCN2C(=O)c3cccc4cccc(c34)C2=O)CC1 (stereo not given) | 1 | 5 | -7 | -1 | -11 | x | x | x | x | x
C#CCOCCOCCOCCNc1nc(N2CCOCC2)nc(N2CCN(C(=O)[C@H](CCCCN)n3cc([C@@H](N)CC(C)C)nn3)CC2)n1 | 8 | 2 | 6 | -1 | 6 | x | x | x | x | x
O=C(Nc1cccc(F)c1)NC1CCCCC1 | 2 | 5 | 7 | -12 | 10 | x | x | x | x | x
CCCCCCCCCCOC(=O)Cn1c(COc2ccc(OC)cc2)[n+](C)c2ccccc21 | 0 | -13 | -3 | 72* | 63* | 5 | 81* | 68* | 17 | >100
O=C(CSc1nnc(COc2cccc3cccnc23)o1)c1ccc(F)cc1 | 14 | -13 | -3 | -20 | 5 | x | x | x | x | x
CCCCCCCCCCOC(=O)Cn1c(COc2ccccc2)[n+](C)c2ccccc21 | 4 | -64 | 8 | 73* | 59* | -5 | 70* | 72* | 25 | >100
O=C(Cn1c(=O)oc2ccccc21)Nc1cccc(Cl)c1 | 8 | -7 | 14 | -1 | 2 | x | x | x | x | x
CC[C@@H](C)[C@H](CNC)NC[C@@H](Cc1cccc2ccccc12)NCCc1cccc(C(F)(F)F)c1 | 2 | 29 | -19 | 70* | 60* | -2 | 100* | 48* | 13 | >100
CC1=NN(c2ccccc2)C(=O)/C1=C/N(C)C | 6 | 9 | 28 | -14 | 1 | x | x | x | x | x
Cc1ccccc1OCc1n(CC(=O)OC2CC(C)CCC2C(C)C)c2ccccc2[n+]1C (stereo not given) | -2 | 14 | -16 | 47* | 55* | 1 | 98* | 48* | 20 | >100
CN(C)CCCNC(=S)NCC(c1ccc(Cl)cc1Cl)c1c[nH]c2ccccc12 (stereo not given) | 4 | 39 | -11 | 41* | 60* | 2 | 88* | 26 | 13 | x
CCCCCCCCCCOC(=O)Cn1c(COc2ccc(Cl)cc2)[n+](C)c2ccccc21 | -4 | -31 | 26 | 85* | 100* | -1 | 89* | 90* | 24 | >100
